Measurements reported in ChEMBL document CHEMBL1165943, “Design and synthesis of new anticancer pyrimidines with multiple-kinase inhibitory effect” (Bioorg Med Chem, 2010).

Experiments:
A549 = test: Cytotoxicity against human A549 cells assessed as cell growth at 10 uM; assay type: functional; details: Homo sapiens, A549; read-out: Activity
Procedure, shortened: (§1)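 Single-concentration screen at 10 μM across the 60-cell-line panel (nine tissue types); growth percentage recorded per cell line, with inhibition taken as 100 minus growth percentage.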

[1] = Cytotoxicity against human Hs 578T cells assessed as cell growth at 10 uM; assay type: functional; details: read-out: Activity; procedure, shortened: as §1
SN12C = test: Cytotoxicity against human SN12C cells assessed as cell growth at 10 uM; assay type: functional; details: Homo sapiens, SN12C; read-out: Activity
Procedure, shortened: (§2)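 Single-dose screen at 10 μM across the 60-cell-line panel. Cells grown in RPMI 1640 with 5% FBS and 2 mM L-glutamine, seeded at 5,000–40,000 cells/well according to doubling time, and treated 24 h later. Exposure lasted 48 h at 37 °C, 5% CO₂. Adherent cells were fixed with cold TCA, suspension cells were fixed settled, and both were stained with SRB and read at 515 nm. Growth % was recorded, with inhibition % = 100 − growth %.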

COLO 205 = test: Cytotoxicity against human COLO205 cells assessed as cell growth at 10 uM; assay type: functional; details: Homo sapiens, COLO 205; read-out: Activity; procedure, shortened: as §1
UACC-257 = test: Cytotoxicity against human UACC257 cells assessed as cell growth at 10 uM; assay type: functional; details: Homo sapiens, UACC-257; read-out: Activity; procedure, shortened: as §2
OVCAR-4 [2] = test: Cytotoxicity against human OVCAR4 cells assessed as cell growth at 10 uM; assay type: functional; details: Homo sapiens, OVCAR-4; read-out: Activity; procedure, shortened: as §2
HOP-92 = test: Cytotoxicity against human HOP92 cells assessed as cell growth at 10 uM; assay type: functional; details: Homo sapiens, HOP-92; read-out: Activity; procedure, shortened: as §1
OVCAR-8 = test: Cytotoxicity against human OVCAR8 cells assessed as cell growth at 10 uM; assay type: functional; details: Homo sapiens, OVCAR-8; read-out: Activity; procedure, shortened: as §2
MDA-MB-435 = test: Cytotoxicity against human MDA-MB-435 cells assessed as cell growth at 10 uM; assay type: functional; details: read-out: Activity; procedure, shortened: as §2
[3] = Cytotoxicity against human […] cells assessed as cell growth at 10 uM; assay type: functional; details: Homo sapiens, RPMI8266; read-out: Activity; procedure, shortened: as §2
HT-29 = test: Cytotoxicity against human HT-29 cells assessed as cell growth at 10 uM; assay type: functional; details: Homo sapiens, HT-29; read-out: Activity; procedure, shortened: as §1
U-251 = test: Cytotoxicity against human U251 cells assessed as cell growth at 10 uM; assay type: functional; details: Homo sapiens, U-251; read-out: Activity; procedure, shortened: as §2
NCI-H460 [4] = test: Cytotoxicity against human NCI-H460 cells assessed as cell growth at 10 uM; assay type: functional; details: Homo sapiens, NCI-H460; read-out: Activity; procedure, shortened: as §2
SF-268 = test: Cytotoxicity against human SF268 cells assessed as cell growth at 10 uM; assay type: functional; details: Homo sapiens, SF-268; read-out: Activity; procedure, shortened: as §2
LOX IMVI = test: Cytotoxicity against human LOXIMVI cells assessed as cell growth at 10 uM; assay type: functional; details: Homo sapiens, LOX IMVI; read-out: Activity; procedure, shortened: as §2
HL-60(TB) = test: Cytotoxicity against human HL-60(TB) cells assessed as cell growth at 10 uM; assay type: functional; details: Homo sapiens, HL-60; read-out: Activity
Procedure, shortened: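 Single-concentration 10 µM screen of HL-60(TB) within the 60-line panel, grown in RPMI 1640 with 5% FBS. The drug from DMSO stock is incubated 48 h at 37 °C, settled cells are TCA-fixed and SRB-stained, and absorbance is read at 515 nm. Percent growth is reported, and inhibition % is taken as 100 minus growth %.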

SNB-19 = test: Cytotoxicity against human SNB19 cells assessed as cell growth at 10 uM; assay type: functional; details: read-out: Activity; procedure, shortened: as §2
HOP-62 = test: Cytotoxicity against human HOP62 cells assessed as cell growth at 10 uM; assay type: functional; details: Homo sapiens, HOP-62; read-out: Activity; procedure, shortened: as §1
UACC-62 = test: Cytotoxicity against human UACC62 cells assessed as cell growth at 10 uM; assay type: functional; details: Homo sapiens, UACC-62; read-out: Activity; procedure, shortened: as §2
[5] = Growth inhibition of human NCI60 cells at 10 uM after 48 hrs by sulforhodamine B assay relative to control; assay type: functional; details: Homo sapiens, NCI60, 48 h; read-out: GI
Procedure, shortened: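 Single 10 µM dose across the 60-line panel for 48 h, with the same culture, TCA fixation and SRB 515 nm read-out. Inhibition % = 100 − growth %, given as the mean over the 60 cell lines.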

CCRF-CEM = test: Cytotoxicity against human CCRF-CEM cells assessed as cell growth at 10 uM; assay type: functional; details: Homo sapiens, CCRF-CEM; read-out: Activity; procedure, shortened: as §1
RXF 393 = test: Cytotoxicity against human RXF393 cells assessed as cell growth at 10 uM; assay type: functional; details: Homo sapiens, RXF 393; read-out: Activity; procedure, shortened: as §2
NCI/ADR-RES = test: Growth inhibition of human NCI/ADR-RES cells after 48 hrs by sulforhodamine B assay; assay type: functional, cell-based; details: for CC50: read-out: LC50 (the source's name)
Procedure, shortened: (§3)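 Cells grown in RPMI 1640 with 5% FBS and 2 mM L-glutamine, seeded at 5,000–40,000 cells/well according to doubling time. After 24 h, time-zero plates are TCA-fixed. Five concentrations (10-fold or ½log dilutions, DMSO stocks) are applied for 48 h at 37 °C, 5% CO₂. Cells are TCA-fixed, SRB-stained and read at 515 nm. IC₅₀ is taken from [(Ti−Tz)/(C−Tz)]×100 = 50.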

NCI-H322M = test: Cytotoxicity against human NCI-H322M cells assessed as cell growth at 10 uM after 48 hrs by sulforhodamine B assay; assay type: functional; details: read-out: Activity
KM12 = test: Cytotoxicity against human KM12 cells assessed as cell growth at 0.001 uM after 48 hrs by sulforhodamine B assay; assay type: functional; details: KM12, 48 h, read-out: Activity
K562 = test: Cytotoxicity against human K562 cells assessed as cell growth at 0.001 uM after 48 hrs by sulforhodamine B assay; assay type: functional; details: K562, 48 h, read-out: Activity
OVCAR-4 [6] = test: Cytotoxicity against human OVCAR4 cells assessed as cell growth at 100 nM after 48 hrs by sulforhodamine B assay; assay type: functional; details: OVCAR-4, 48 h, read-out: Activity
HCT-116 = test: Cytotoxicity against human HCT116 cells assessed as cell growth at 0.01 uM after 48 hrs by sulforhodamine B assay; assay type: functional; details: HCT-116, 48 h, read-out: Activity
MOLT-4 = test: Cytotoxicity against human MOLT4 cells assessed as cell growth at 1 uM after 48 hrs by sulforhodamine B assay; assay type: functional; details: MOLT-4, 48 h, read-out: Activity
NCI-H460 [7] = test: Growth inhibition of human NCI-H460 cells after 48 hrs by sulforhodamine B assay; assay type: functional, cell-based; details: NCI-H460, 48 h; for CC50: read-out: LC50 (the source's name); procedure, shortened: as §3
OVCAR-5 = test: Cytotoxicity against human OVCAR5 cells assessed as cell growth at 1 uM after 48 hrs by sulforhodamine B assay; assay type: functional; details: OVCAR-5, 48 h, read-out: Activity
[8] = Homo sapiens, NCI/ADR-RES, 48 h

SMILES	growth at 10 µM [1] [%]	growth at 10 µM (SN12C) [%]	growth at 10 µM (COLO 205) [%]	growth at 10 µM (UACC-257) [%]	growth at 10 µM (OVCAR-4 [2]) [%]	growth at 10 µM (OVCAR-8) [%]	growth at 10 µM (MDA-MB-435) [%]	growth at 10 µM [3] [%]	growth at 10 µM (HT-29) [%]	growth at 10 µM (U-251) [%]	growth at 10 µM (NCI-H460 [4]) [%]	growth at 10 µM (SF-268) [%]	growth at 10 µM (LOX IMVI) [%]	growth at 10 µM (HL-60(TB)) [%]	growth at 10 µM (SNB-19) [%]	growth at 10 µM (HOP-62) [%]	growth at 10 µM (UACC-62) [%]	inhibition of growth at 10 µM [5] [%]	growth at 10 µM (CCRF-CEM) [%]	growth at 10 µM (RXF 393) [%]	further results
FC(F)(F)c1cc(Nc2nccc(-c3ccc(-c4ccccc4)nc3)n2)cc(C(F)(F)F)c1	94.8	86.1	95.6	113	95	94.1	109	96.2	86	99.1	107	105	98.8	113	109	110	85.3	0.49	89.7	143	growth at 10 µM (A549): 97.3%; growth at 10 µM (HOP-92): 89.7%
Cc1ccc(Nc2nc(C)cc(-c3cccnc3)n2)c(C)c1	95.9	91.2	122	100	102	94.2	95.4	86.7	96.8	92.2	95.7	96.4	102	98.5	101	111	82.4	3.91	95.4	90.7	growth at 10 µM (A549): 90.3%; growth at 10 µM (HOP-92): 86.9%
Cc1cc(-c2cccnc2)nc(NC(=O)c2cccc(C(F)(F)F)c2)n1	107	95.3	119	99.6	103	96.6	100	98.6	98.9	97	103	103	103	97	90.8	106	92.3	0.62	94.8	90.8	growth at 10 µM (A549): 97.4%; growth at 10 µM (HOP-92): 107%
CC(=O)Nc1cccc(-c2ccc(-c3ccnc(NC(=O)Nc4cc(C(F)(F)F)cc(C(F)(F)F)c4)n3)cn2)c1.Cl	120	68	53.5	50.5	7.08	27.9	73.9	38.1	9.2	-25.4	34.5	83.6	49.4	60.1	50.5	-3.2	46.6	50.9	43.3	121	GI50 (NCI/ADR-RES; [8]): 3.66 µM; TGI (NCI/ADR-RES; [8]): 47.4 µM; IC50 (NCI/ADR-RES; Homo sapiens, NCI/ADR-RES, 48 h, read-out: IC50): 3.66 µM; CC50 (NCI/ADR-RES; [8]): > 100 µM; growth at 10 µM (NCI-H322M): -62%; growth at 10 µM (HOP-92): 72.4%; growth at 0.001 µM (KM12): 99%; growth at 0.001 µM (K562): 93%; growth at 0.1 µM (OVCAR-4 [6]): 61%; growth at 0.01 µM (HCT-116): 85%; growth at 1 µM (MOLT-4): 4%; GI50 (NCI-H460 [7]): 2.06 µM; IC50 (NCI-H460 [7]): 2.06 µM; TGI (NCI-H460 [7]): 7.07 µM; CC50 (NCI-H460 [7]): 59.7 µM; growth at 1 µM (OVCAR-5): 62%
CC(=O)c1ccccc1-c1ccc(-c2ccnc(NC(=O)Nc3cc(N4CCOCC4)cc(C(F)(F)F)c3)n2)cn1	60.8	52.3	85.7	65.1	27.5	43	82.8	79.7	33.1	56.4	87.4	63.9	44.7	95.7	71.7	7.86	76	38.4	80.7	-19.6	growth at 10 µM (A549): 68%; TGI (NCI/ADR-RES; [8]): > 100 µM; CC50 (NCI/ADR-RES; [8]): > 100 µM; IC50 (NCI/ADR-RES; nci/adr-res): Not Active; growth at 10 µM (NCI-H322M): 80%; growth at 0.001 µM (KM12): 103%; growth at 0.001 µM (K562): 81%; growth at 0.1 µM (OVCAR-4 [6]): 92%; growth at 0.01 µM (HCT-116): 95%; growth at 1 µM (MOLT-4): 86%; GI50 (NCI-H460 [7]): > 100 µM; IC50 (NCI-H460 [7]): > 100 µM; TGI (NCI-H460 [7]): > 100 µM; CC50 (NCI-H460 [7]): > 100 µM; growth at 1 µM (OVCAR-5): 96%
